HePTP inh = human HePTP phosphatase inhibition; recombinant HePTP phosphatase activity, OD absorbance; inhibition, % at 20 µM; AID 521; hit rate 0.64% among 110,000; P35236; in the data active = inhibition above about 50%;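 also: plate controls were vehicle for no effect and reference inhibitor for full effect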
M1 ag = agonists of M1 muscarinic receptor; CHO-M1 cells, Fluo-4 calcium fluorescence, agonist mode; stronger effect = higher value; B-score at 10 µM; hit rate 3% among 64,000; AID 626;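 active = fluorescence rise, raw or as B-score row- and column-corrected plate score, outside the 99.7% band of its plate's samples, either direction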
SF1 activator = activators of human nuclear receptor SF-1; CHO-K1 Gal4-SF-1 LBD luciferase reporter; % increase over DMSO SF-1-specific signal; activation, % at 10 µM; hit rate 1.9% among 65,000; AID 522;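 active = activation above the mean activation of all tested compounds plus 3 SD, cut at about 50% in these data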
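Assay system: CHO-K1 cells co-transfected with Gal4 DBD–human SF-1 LBD, 5xGal4 luciferase reporter / Input: 4,000 cells per well / Incubation: 20 h compound exposure at 37 °C after 1 h cell settling / Detection: SteadyLite luciferase luminescence / Control set: DMSO negative control and −SF1 background wells / Replication: one test per compound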
D1 mod = D1 dopamine receptor (human) allosteric modulation | P21728 | HEK293 D1, CRE-luciferase, dopamine EC30 potentiation; actives deviate in either direction | B-score at 10 µM | hit rate 5.9% among 58,000 | AID 641;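 active = luminescence count or its row- and column-corrected plate score outside the 99.7% band of the plate's sample wells, on either side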
Target sequence (P21728 whole entry, looked up): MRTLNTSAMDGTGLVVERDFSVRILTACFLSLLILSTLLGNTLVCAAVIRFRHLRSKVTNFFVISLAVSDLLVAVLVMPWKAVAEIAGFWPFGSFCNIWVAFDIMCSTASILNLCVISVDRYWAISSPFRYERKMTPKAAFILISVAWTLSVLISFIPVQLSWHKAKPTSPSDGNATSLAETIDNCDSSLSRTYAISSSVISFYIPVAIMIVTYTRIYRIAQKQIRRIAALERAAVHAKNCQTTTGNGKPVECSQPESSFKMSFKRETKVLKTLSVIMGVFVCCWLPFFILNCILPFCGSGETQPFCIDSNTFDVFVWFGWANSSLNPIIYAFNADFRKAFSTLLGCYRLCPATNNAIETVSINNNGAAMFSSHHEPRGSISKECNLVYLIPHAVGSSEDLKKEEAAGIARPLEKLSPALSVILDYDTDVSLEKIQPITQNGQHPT
M1 antagonist = antagonists of rat M1 muscarinic receptor. CHO-M1 cells, Fluo-4 calcium, ACh EC80 antagonist mode; stronger effect = lower value. B-score at 10 µM. hit rate 3.4% among 64,000. P08482. AID 628;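 active = calcium fluorescence response, raw or row-and-column corrected B-score, differing from the plate sample mean either way at a set confidence level, mostly lower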
RORa activator = RORA (human) activation; P35398; CHO-K1 Gal4-RORA LBD luciferase reporter, luminescence; percent increase over mock-subtracted basal signal; activation, % at 10 µM; hit rate 1.5% among 65,000; AID 560;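 active = activation above the mean of all tested compounds plus 3 SD, cut at about 49% in these data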;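 also: 0% = DMSO-treated RORA cells and 100% = added signal equal to DMSO minus mock-transfected cells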
M1 antag confirm = M1 muscarinic receptor (rat) antagonism, confirmed; shares compounds with M1 antagonist; CHO-M1 cells, Fluo-4 calcium, ACh EC80 antagonism; stronger effect = lower value; calcium response (max-min fluorescence) at 10 µM; hit rate 43% among 1,700;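 active = calcium response below the same-plate mean of wells given acetylcholine alone at its 80%-effect dose, minus 3 SD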;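 also: raw fluorescence intensity difference in arbitrary instrument units and not normalized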
mGluR4 antag = acts on human mGluR4 in M1 antagonist selectivity test | shares compounds with M1 antagonist | CHO-mGluR4 calcium flux, Fluo-4 fluorescence, glutamate EC80; stronger effect = lower value | fluorescence response (max-min) at 10 µM | hit rate 0.9% among 1,700;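 active = fluorescence response below the plate's average for near-maximal glutamate wells, less 3 SD of those wells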;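 also: raw unnormalized fluorescence span taken in the window right after glutamate addition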
An asterisk follows results filed as active; · = no result given. The list is not random: actives were taken first. Their share in the collection is about 8.2%.

SMILES | HePTP inh | M1 ag | SF1 activator | D1 mod | M1 antagonist | RORa activator | M1 antag confirm | mGluR4 antag
Cc1cccc2cc(C(c3nnnn3C3CCCC3)N3CCOCC3)c(=O)[nH]c12 (stereo not drawn) | 2.8 | -0.177 | -10.6 | · | -0.0389 | 4.0 | · | ·
O=C(NC1CCCCC1)C1CCN(C(=O)NCc2ccccc2)CC1 | 6.4 | -0.213 | -2.3 | 0.1 | -1.39* | 29.6 | 671 | 215
Cc1cc(C)nc(NC2=NCCN2C(=O)Nc2ccc(Cl)c(Cl)c2)n1 | 0.0 | -0.728 | -2.4 | -0.0816 | -4.09* | 5.9 | 475 | 217
O=C(CN1CCN(Cc2ccccc2)CC1)N1CCCc2c1c(=O)oc1ccc(O)cc21 | -5.1 | -0.000196 | 13.3 | -0.11 | -6.13* | 8.3 | 334* | 222
CCC(C)(C)n1nnnc1C(c1cc2cc(OC)ccc2[nH]c1=O)N1CCc2ccccc21 (stereo not drawn) | -1.0 | 0.229 | -3.5 | 0.0653 | -16.3* | -11.4 | 486 | 198
Cc1ccc(Nc2nc(N)nc(CN3CCN(Cc4ccc5c(c4)OCO5)CC3)n2)cc1Cl | 13.4 | -0.227 | -6.6 | -1.21 | -0.0625 | 2.5 | · | ·
CCN(CC)CCOC(=O)c1c(C)oc2ccc(OC)cc12 | -4.0 | -0.371 | -4.7 | · | -14.3* | -4.6 | 98.4* | 246
Cn1c(COc2ccc3ccccc3c2)nnc1SCC(N)=O | 11.4 | -0.321 | -13.3 | -1.22 | -0.158* | -6.6 | 516 | 171
O=C(Nc1ccc(S(=O)(=O)N2CCCCCC2)cc1)C1CCCO1 (stereo not drawn) | -3.0 | -0.00326 | -6.9 | -0.732 | -3.16* | -14.7 | 654 | 218
Clc1cccc2sc(N3CCOCC3)nc12 | 2.6 | -0.173 | 35.5 | 0.617 | 0.456 | 0.9 | · | ·
Cn1c(=O)c2c(nc(SCCN3CCCCC3)n2Cc2ccccc2)n(C)c1=O | 12.4 | -1.11 | -5.4 | 0.198 | -4.67* | -5.9 | 246* | 247
CCCC(=O)Nc1ccccc1-c1nnc(SC)[nH]c1=O | 8.0 | -0.00604 | 2.0 | 0.987 | 0.0132 | -15.7 | · | ·
c1coc(-c2nc3c4c5c(sc4ncn3n2)CCCC5)c1 | 7.9 | -0.834 | 14.3 | 0.0991 | 0.678 | 0.7 | · | ·
COC(=O)Cn1cc(C(=O)C2CC2)c2ccccc21 | -5.1 | 0.117 | -3.5 | -0.639 | -1.59* | 9.6 | 540 | 196
COC(=O)c1ccccc1NC(=O)c1cc(-c2cccs2)on1 | 7.4 | -1.3 | -7.2 | -0.012 | -2.59* | 1.9 | 653 | 198
CCOC(=O)c1ccc(-c2ccc(/C=C3\Sc4ccccc4C3=O)o2)cc1 | -24.0 | · | · | · | · | · | · | ·
CN(Cc1ccccc1)Cc1nc2c(c(=O)n(C)c(=O)n2C)n1Cc1ccc(F)cc1 | -8.8 | 0.3 | -11.2 | -0.137 | -2.57* | -3.2 | 657 | 223
CCCN(CCC)C1=CC(=O)C(C(C)(C)C)=CC1=O | -1.8 | · | · | · | · | · | · | ·
N#Cc1c(-n2cccc2/C=N/O)sc2c1CCCC2 | 13.7 | -0.259 | -0.7 | -0.178 | -7.01* | 8.8 | 248* | 187
Cn1c(CCN2CCCCC2)nc2cc(NC(=O)NC3CCCCC3)ccc21 | 5.7 | -0.333 | 3.5 | -1.52 | -4.72* | 9.8 | 263* | 228
CC1CCCCN1C(=O)CSc1nnc(-c2ccco2)n1CC1CCCO1 (stereo not drawn) | 5.7 | -0.173 | -6.0 | 0.104 | 0.356 | 3.5 | · | ·
O=S(=O)(c1ccc(OCC(O)CN2CCc3ccccc3C2)cc1)N1CCOCC1 (stereo not drawn) | 7.3 | 0.616 | -1.9 | 0.0458 | -3.67* | 9.0 | 422* | 252
O=C(Nc1ccc(N2CCOCC2)cc1)c1ccc(Br)cc1 | -32.6 | · | · | · | · | · | · | ·
Cc1cc(C(C)(C)C)cc(C)c1CC1=NCCN1 | 8.0 | -0.0122 | 0.4 | -0.171 | -8.41* | -11.6 | 412* | 244
CC(=O)c1ccc(-c2nc3ccccc3n2C)o1 | 9.0 | 0.809 | 24.6 | 0.0586 | 0.422 | 27.9 | · | ·
SMILES | HePTP inh | M1 ag | SF1 activator | D1 mod | M1 antagonist | RORa activator | M1 antag confirm | mGluR4 antag
CCOc1ccc(-c2noc(CCC(=O)O)n2)cc1 | -0.1 | -0.664 | -53.3 | · | -0.866* | -53.9 | 638 | 240
CC(NC(=O)c1ccc(N(C)C)cc1)C(c1cccs1)N1CCN(C)CC1 (stereo not drawn) | · | 0.187 | -2.8 | -0.485 | -3.93* | -1.9 | 632 | 183
c1ccc(-c2nnc(N3CCN(c4ccccn4)CC3)c3ccccc23)cc1 | 8.6 | 1.41 | -10.7 | -2.55 | -4.83* | 5.5 | 358* | 171*
COc1c(C(=O)/C=C/c2ccccc2)c(O)c(OC)c2occc12 | -10.1 | · | · | · | · | · | · | ·
COc1cc(NC(=O)c2c(-c3ccccc3Cl)noc2C)c(OC)cc1Cl | 10.1 | · | · | · | · | · | · | ·
O=S(=O)(c1ccc2ccccc2c1)n1nnc2ccccc21 | -4.1 | · | · | · | · | · | · | ·
O=C(/C=C/c1c[nH]c2ccccc12)c1ccc(Cl)cc1 | 6.1 | · | · | · | · | · | · | ·
Nc1nc(N2CCCCC2)nc2ccccc12 | 8.3 | -0.0687 | 6.5 | -1.99 | -5.88* | 16.1 | 286* | 268
Cc1ccc(-n2c(C)cc(C(=O)CSc3nnnn3C)c2C)cc1 | 4.0 | -0.193 | 33.3 | · | -1.76* | 47.5 | 574 | 222
CN1CCN(CC#CCn2c3ccccc3c3ccccc32)CC1 | 9.3 | 1.32 | 6.5 | -1.68 | -13* | 7.8 | 229* | 219
CC(=O)c1ccc(OCC(C)C)c(CN2CCCCC2)c1 | 6.2 | -0.552 | 14.0 | 0.295 | -2.01 | -1.9 | · | ·
N=C1C(c2nc3ccccc3s2)=C(O)CN1CCCO | 6.8 | 0.199 | 23.4 | 1.07 | -0.0687 | 22.9 | · | ·
CCn1c(SC)nc2sc3c(c2c1=O)CCCC3 | 0.3 | · | · | · | · | · | · | ·
CCCOc1ccc(N2C(=O)CC(N(CCC)C(=O)CCC(=O)O)C2=O)cc1 (stereo not drawn) | 6.0 | 0.0102 | 0.2 | · | 0.616 | -14.2 | · | ·
O=C(OCCN1CCCC1)C1(c2ccccc2)CCCC1 | 8.5 | 0.259 | -0.5 | -0.0654 | -14.7* | 7.0 | 28.3* | 166
CC(=O)c1cc(C)ccc1OC(=O)c1cccc2nc(C)oc12 | 6.6 | -0.309 | 8.8 | -0.0736 | -4.23* | 13.2 | 666 | 250
CC1CCCN(CCC(=O)c2ccc(Br)cc2)C1 (stereo not drawn) | 2.0 | -0.382 | -6.2 | -0.38 | -4.54* | 6.3 | 500 | 215
CCc1nc(N)c(C#N)c(-c2ccc(O)c(OC)c2)c1C | -3.5 | 0.253 | -2.8 | · | -0.803 | 4.5 | · | ·

Source: PubChem BioAssay (several laboratories)
